ChEMBL document CHEMBL4431317, “Allosteric Inhibition of SHP2: Identification of a Potent, Selective, and Orally Efficacious Phosphatase Inhibitor” (J Med Chem, 2016)
Calls of active or inactive are those of the source. The calls are words filed in the database; no cut-off is given here.

How the values were obtained:
[1] = target: T1, Tyrosine-protein phosphatase non-receptor type 11 (Homo sapiens, UniProt Q06124); test: Inhibition of human 6his-tagged SHP2 (2 to 593 residues) expressed in Escherichia coli BL21 Star (DE3) cells preincubated with IRS1_pY1172(dPEG8)pY1222 for 30 to 60 mins followed by addition of DiFMUP measured after 30 mins by fluorescence analysis
T1 sequence (Q06124 whole entry): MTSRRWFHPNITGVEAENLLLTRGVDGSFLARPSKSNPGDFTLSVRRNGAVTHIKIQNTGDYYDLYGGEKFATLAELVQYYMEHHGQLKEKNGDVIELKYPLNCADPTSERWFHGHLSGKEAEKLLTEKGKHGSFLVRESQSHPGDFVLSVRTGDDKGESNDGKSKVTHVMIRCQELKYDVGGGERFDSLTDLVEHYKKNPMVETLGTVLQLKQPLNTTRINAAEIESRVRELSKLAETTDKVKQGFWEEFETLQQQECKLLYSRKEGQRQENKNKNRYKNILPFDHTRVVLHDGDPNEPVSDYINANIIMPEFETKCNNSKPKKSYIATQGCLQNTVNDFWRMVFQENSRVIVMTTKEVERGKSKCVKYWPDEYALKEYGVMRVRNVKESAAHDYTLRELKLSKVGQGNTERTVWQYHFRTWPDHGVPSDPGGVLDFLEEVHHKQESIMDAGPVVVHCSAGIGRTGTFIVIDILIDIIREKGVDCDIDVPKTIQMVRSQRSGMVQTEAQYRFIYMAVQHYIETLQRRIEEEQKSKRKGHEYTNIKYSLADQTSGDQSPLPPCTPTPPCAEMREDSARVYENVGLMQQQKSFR

[2] = target: T2, Tyrosine-protein phosphatase non-receptor type 11 (Homo sapiens) (UniProt Q06124); test: Inhibition of human 6his-tagged SHP2 (1 to 525 residues) expressed in Escherichia coli BL21 Star (DE3) cells assessed as change in melting temperature at 100 uM by SYPRO orange dye based differential scanning fluorometry
T2 sequence (whole entry): T1 sequence (Q06124 whole entry)
Summary of the method: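 Thermal shift with SHP2 1-525 construct at 100 µg/mL, 5× SYPRO Orange, 100 mM Bis-Tris pH 6.5, 100 mM NaCl, 0.25 mM TCEP, 5% DMSO; compound at 100 µM final. Ramp 25–75 °C in 0.5 °C steps, ex 465/em 580 nm. Tm as transition midpoint by semi-parametric fit; ΔTm against mean of 32 DMSO-only apo controls per plate.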

[3] = target: T1, Tyrosine-protein phosphatase non-receptor type 11; test: Inhibition of human SHP2 PTP domain (237 to 529 residues) by fluorescence analysis
KYSE-520 cell line [4] = test: Antitumor activity against human KYSE520 cells xenografted in immunocompromised nude mouse assessed as tumor growth inhibition at 10 mg/kg administered qd through oral gavage relative to vehicle control; format: functional
Summary of the method: (§1)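 Female nude mice inoculated subcutaneously with 3 x 10^6 parental KYSE-520 cells in 50% phenol red-free matrigel in HBSS. Tumors calipered twice weekly in two dimensions. At roughly 200 mm3, mice randomized to vehicle, test compound (10, 30 or 100 mg/kg qd) or erlotinib (80 mg/kg qd), all by oral gavage. Growth compared with vehicle group.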

[5] = Drug uptake in plasma of immunocompromised nude mouse xenografted with human KYSE520 cells administered qd via oral gavage; format: ADME; settings: in the assay text read “administered as a single dose via” for “administered qd via”
Summary of the method: (§2)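 Female nude mice bearing subcutaneous KYSE-520 xenografts (3 x 10^6 cells in 50% matrigel/HBSS) received a single oral gavage dose of vehicle or compound (30 or 100 mg/kg) once tumors reached roughly 500 mm3. Euthanized at set time points; plasma harvested for drug levels and xenograft fragments for p-ERK.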

[6] = Solubility of the compound at pH 6.8; format: physicochemical; settings: buffer
[7] = AUC in C57BL/6 mouse at 5 mg/kg, po by LC-MS/MS analysis; format: ADME, organism-based; settings: in vivo
Summary of the method: (§3)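 Male C57BL/6 mice dosed orally at 5 mg/kg. Whole blood taken by tail transection at 0.25, 0.5, 1, 2, 4 and 7 h into EDTA. Plasma stored at -20 °C, precipitated with acetonitrile containing internal standard. PK parameters from noncompartmental analysis; AUClast by linear trapezoidal rule. %F = (AUCinf,po/AUCinf,iv)×(Dose iv/Dose po), with IV reference at 1 mg/kg via tail vein. Results given as mean.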

KYSE-520 cell line [8] = test: Antitumor activity against human KYSE520 cells xenografted in immunocompromised nude mouse assessed as tumor growth at 100 mg/kg administered qd through oral gavage relative to vehicle control; format: functional; summary of the method: as §1
[9] = Apparent permeability across apical to basolateral side in human Caco2 cells; format: ADME, cell-based; settings: Caco-2
[10] = Oral bioavailability in C57BL/6 mouse at 5 mg/kg by LC-MS/MS analysis; format: ADME, organism-based; settings: in vivo; summary of the method: as §3
Mus musculus = test: In vivo inhibition of ERK phosphorylation in human KYSE520 cells xenografted in immunocompromised nude mouse at 30 and 100 mg/kg administered qd through oral gavage; format: functional, organism-based; settings: in the assay text read “administered as a single dose through” for “administered qd through”; summary of the method: as §2
KYSE-520 cell line [11] = test: Antitumor activity against human KYSE520 cells xenografted in immunocompromised nude mouse assessed as tumor growth inhibition at 30 mg/kg administered qd through oral gavage relative to vehicle control; format: functional; summary of the method: as §1
KYSE-520 cell line [12] = test: Antitumor activity against human KYSE520 cells xenografted in immunocompromised nude mouse assessed as tumor stasis at 80 mg/kg administered qd through oral gavage relative to vehicle control; format: functional, organism-based; summary of the method: as §1

CN(C)C1CCN(c2ncc(-c3cccc(Cl)c3Cl)c(N)n2)CC1
IC50 [1]: 6.5 µM

C[C@@H]1CN(c2ncc(-c3cccc(Cl)c3)c(N)n2)C[C@H](C)N1
IC50 [1]: 99 µM

C[C@@H]1CN(c2ncc(-c3cccc(Cl)c3Cl)c(N)n2)C[C@H](C)N1
ΔTm [2]: 3 to 3.02 °C | IC50 [3]: > 100 µM

Cc1cccc(-c2cnc(N3C[C@@H](C)N[C@@H](C)C3)nc2N)c1C
IC50 [1]: > 100 µM

Nc1nc(N2CCC(N)CC2)ncc1-c1cccc(Cl)c1Cl
IC50 [1]: 1.3 µM

CNc1nc(N2CCC(C)(N)CC2)cnc1-c1cccc(Cl)c1Cl
IC50 [1]: 22 µM

CC1(N)CCN(c2cnc(-c3cccc(Cl)c3Cl)c(N)n2)CC1
TGI (KYSE-520 cell line [4]): 19% | Drug uptake [5]: Dose-dependent effect | solubility [6]: > 500 µM | AUC [7]: 565 µM·h | T/C (KYSE-520 cell line [8]): 3% | Papp A→B [9]: 13.2 ×10⁻⁶ cm/s | bioavailability [10]: 46% | inhibition (Mus musculus): Active | TGI (KYSE-520 cell line [11]): 61%

C[C@@H]1CN(c2ncc(-c3ccc(Cl)c(Cl)c3)c(N)n2)C[C@H](C)N1
IC50 [1]: 54 µM

C#Cc1cccc(Nc2ncnc3cc(OCCOC)c(OCCOC)cc23)c1
Activity (KYSE-520 cell line [12]): Active
